Rows were chosen to be rich in hits. Some 11% of all compounds tested hit in one or more screens of this group.
mHtt clearance: compounds clearing mutant huntingtin protein. HeLa Exon1htt(103Q)mCFP, aggregate imaging; zero = plate's median compound well. inhibition, % at 1.5 µM. hit rate 0.42% among 47,000;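 active = inhibition of aggregate fluorescence above about 70%, also judged a hit by eye on the cell image, limit read from the data, passing the limit was not always enough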;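 also: cells exposed to compound for three days before fixation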
SF-1 act: SF-1 (human) activation | hit rate 1.9% among 65,000 | activation, % at 10 µM | CHO-K1 Gal4-SF-1 LBD luciferase reporter; % increase over DMSO SF-1-specific signal;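 active = activation above the mean activation of all tested compounds plus 3 SD, cut at about 50% in these data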
Target sequence (Q13285 whole entry, looked up, the tested form may be a part): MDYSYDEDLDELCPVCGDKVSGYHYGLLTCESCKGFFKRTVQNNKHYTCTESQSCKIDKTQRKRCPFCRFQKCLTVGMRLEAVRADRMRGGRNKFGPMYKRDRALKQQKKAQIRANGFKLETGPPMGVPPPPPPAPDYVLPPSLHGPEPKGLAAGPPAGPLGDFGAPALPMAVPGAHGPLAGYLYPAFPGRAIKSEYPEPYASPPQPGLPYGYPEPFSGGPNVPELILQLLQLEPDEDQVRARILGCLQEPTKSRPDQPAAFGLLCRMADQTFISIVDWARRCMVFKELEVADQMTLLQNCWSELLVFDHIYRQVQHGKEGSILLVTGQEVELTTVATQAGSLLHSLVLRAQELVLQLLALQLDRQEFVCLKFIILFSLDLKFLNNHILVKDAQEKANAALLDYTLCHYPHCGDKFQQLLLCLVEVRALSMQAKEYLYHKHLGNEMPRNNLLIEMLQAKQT
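Test system: CHO-K1 cells with Gal4–hSF-1 LBD chimera plus Gal4-driven luciferase; Input: 4,000 cells/well; Compound: 10 µM only; Times: 20 h compound treatment, 37 °C; Measured by: steady-glow luciferase luminescence, read after 15 min reagent incubation; Measure: percent activation versus DMSO; Control set: DMSO and mock-transfected background; Replicates: one test per compound.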
M1 antagonist: antagonists of rat M1 muscarinic receptor | B-score at 10 µM | hit rate 3.4% among 64,000 | P08482 | CHO-M1 cells, Fluo-4 calcium, ACh EC80 antagonist mode; active compounds read low | AID 628;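 active = calcium fluorescence response, raw or row-and-column corrected B-score, differing from the plate sample mean either way at a set confidence level, mostly lower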
D1 allo mod: allosteric modulators of human D1 dopamine receptor. P21728. HEK293 D1, CRE-luciferase, dopamine EC30 potentiation; actives deviate in either direction. B-score at 10 µM. hit rate 5.9% among 58,000;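 active = luminescence count or its row- and column-corrected plate score outside the 99.7% band of the plate's sample wells, on either side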
M1 ag: M1 muscarinic receptor agonism; CHO-M1 cells, Fluo-4 calcium fluorescence, agonist mode; active compounds read high; B-score at 10 µM; hit rate 3% among 64,000; AID 626;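 active = fluorescence rise, raw or as B-score row- and column-corrected plate score, outside the 99.7% band of its plate's samples, either direction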
RORA act: activates the human nuclear receptor RORA; CHO-K1 Gal4-RORA LBD luciferase reporter, luminescence; percent increase over mock-subtracted basal signal; activation, % at 10 µM; hit rate 1.5% among 65,000; AID 560;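 active = activation above the mean of all tested compounds plus 3 SD, cut at about 49% in these data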
Hits are given with their value; – = inactive; ? = inconclusive; · = not tested or not shown.

SMILES	mHtt clearance	SF-1 act	M1 antagonist	D1 allo mod	M1 ag	RORA act
Cc1nc2ccc(NC(=O)Cc3cccs3)cc2s1	·	80	–	·	–	53
C=CCOn1c(=O)c(-c2cc3ccccc3o2)[n+]([O-])c2ccccc21	·	77	–	·	–	–
CCc1ccc(C(C)NC(=O)Cn2cnc3c(=O)n(C)c(=O)n(C)c32)cc1 (centres undefined)	–	·	·	·	·	·
COc1ccc([C@@H]2[C@H]3C(=O)N(c4cccc(C(F)(F)F)c4)C(=O)[C@H]3ON2C)cc1	–	·	·	·	·	·
O=C(OCC(F)(F)C(F)F)c1ccccc1C(=O)Oc1ccc(F)cc1F	·	–	–	–	–	–
C=C(C)C(=O)Nc1ccc(OC(F)(F)C(F)F)c(NC(=O)C(=C)C)c1	–	·	·	·	·	·
Cc1nnc2sc(-c3ccccn3)nn12	·	–	·	–	·	–
Cn1c2c(c(=O)n(C)c1=O)C(c1ccccc1OC(F)F)C1=C(CCCC1=O)N2 (centres undefined)	–	–	–	–	–	–
O=C1C=C(NC2CC2)C2(CCCCC2)O1	–	–	–	–	–	–
CCC(C)C(NC(=O)c1ccccc1NC(=O)c1ccc(OC)cc1)C(=O)NCc1ccco1 (centres undefined)	–	–	–	-4.71	–	–
Cc1sc(NC(=O)CSc2nnc(C)c(=O)[nH]2)c(C#N)c1C	·	–	–	–	–	–
Cn1nc(-c2ccc(Cl)cc2)c2cc(C(=O)NCCCN3CCCC3)sc21	–	56	–	–	–	–
CCCCCSc1nc2c(c(=O)[nH]c(=O)n2C)n1C	–	–	–	–	–	–
COc1cccc(C(=O)Nc2cccc(-c3nnc(-c4ccccc4)o3)c2)c1	·	92.1	–	–	–	–
CCOC(=O)C(NC(C)=O)(Nc1cccc(F)c1)C(F)(F)F (centres undefined)	·	–	–	-6.4	–	–
Cc1csc(SCC(=O)c2cc(C)n(Cc3cccs3)c2C)n1	·	–	–	-5.22	–	–
Cn1cccc1C(C(=O)NC1CCCCC1)N(C(=O)Cc1cccs1)c1ccc2c(c1)OCCO2 (centres undefined)	·	–	·	·	·	–
CN(C)c1nc(OCCNC(=O)COc2ccccc2Cl)nc(N(C)C)n1	–	·	·	·	·	·
CCOC(=O)c1c(NC(C)=O)no[n+]1[O-]	·	–	–	–	–	–
CC(C)OC(=O)C1C(=O)CC(C)(O)C(C(=O)OC(C)C)C1c1cccc(O)c1 (centres undefined)	·	–	–	–	–	–
O=C(CC12CCC(CC1)C2)NCc1ccc2c(c1)OCO2	–	·	·	·	·	·
CN1C(=O)C(C(=O)NC(C)(C)C)C2c3ccccc3OC13CCCCC23 (centres undefined)	?	–	–	–	–	–
COC(=O)c1ccc(NC(=O)CN(c2ccc(OC)cc2)S(C)(=O)=O)cc1	–	75	–	–	–	66
Cc1ccc(-c2noc(CSc3nnnn3C3CCCCC3)n2)cc1	·	–	–	·	–	–
Nc1cc(OC(=O)c2cccs2)nn1S(=O)(=O)c1ccccc1	–	–	·	-5.3	·	–
SMILES	mHtt clearance	SF-1 act	M1 antagonist	D1 allo mod	M1 ag	RORA act
COC(=O)c1sc(S(=O)(=O)N2CCC(C)CC2)c(C(=O)OC)c1C	–	–	–	–	–	–
CCC(C)NC(=O)C(NS(=O)(=O)c1ccc2c(c1)c(=O)n(C)c(=O)n2C)c1ccccc1 (centres undefined)	–	–	–	-5.6	–	–
O=C(COC(=O)c1ccc(Br)o1)Nc1ccc(S(=O)(=O)N2CCCC2)cc1	–	–	–	–	–	–
COc1ccc(NC(=O)CSc2nnc(-c3cccs3)n2-c2ccccc2)cc1	·	–	–	–	–	–
CC(=O)c1cnc2cc(-c3ccccc3)nn2c1C	–	49.8	–	–	–	–
CC(C)OC(=O)CSc1nnc(-c2cccnc2)n1N	–	–	–	–	–	–
COc1ccc(NC(=O)CN(C)S(=O)(=O)c2cccs2)cc1	–	–	–	–	–	51
CCOC(=O)c1c(N)sc(C(=O)Nc2ccc3c(c2)OCO3)c1C	·	–	–	-4.37	–	–
Cc1c(C(=O)N2CCN(c3ccc(F)cc3)CC2)sc2nc(-c3ccccc3)cn12	·	–	–	–	–	–
Cn1c(=O)[nH]c(=O)c2c1nc(N1CCCCCC1)n2CCN1CCCCCC1	·	–	–	–	–	–
O=S1(=O)C=C(SCc2cccc(Cl)c2)Nc2ccccc21	–	·	·	·	·	·
COc1ccccc1N1CCN(C(=O)Cn2nc(C(F)(F)F)c3c2CCC3)CC1	–	–	–	–	–	–
CCCCc1nc2sc3c(c2c(=O)[nH]1)CCC3	·	–	–	–	–	–
CCCC/C(C)=N/NC(=O)C(=O)NCCc1ccccc1	–	·	·	·	·	·
CCc1ccc2oc(-c3cc(N=Cc4cccc(OC)c4O)ccc3O)nc2c1	–	–	–	-5.61	–	–
CCn1c(SCC(=O)Nc2ccc(S(N)(=O)=O)cc2)nnc1-c1cccc(OC)c1	–	–	–	–	–	–
COc1ccc(-c2nnn(CC(=O)Nc3sc4c(c3C#N)CCCC4)n2)cc1	·	–	–	–	–	–
CC1CN(c2nc3c(c(=O)n(C)c(=O)n3C)n2Cc2c(Cl)cccc2Cl)CC(C)O1 (centres undefined)	·	–	3.16	–	–	–
Cc1ccc2c(C)nc(NC3=NCN(CCc4ccccc4)CN3)nc2c1	·	–	-13	–	–	–

Screens: PubChem BioAssay, several laboratories
